Assay results from different studies.
Lines come from different studies, so protocols differ.
Target: Testis-specific serine/threonine-protein kinase 1 (TSSK1B, Homo sapiens, UniProt Q9BXA7)
One construct used (Q9BXA7 1-367): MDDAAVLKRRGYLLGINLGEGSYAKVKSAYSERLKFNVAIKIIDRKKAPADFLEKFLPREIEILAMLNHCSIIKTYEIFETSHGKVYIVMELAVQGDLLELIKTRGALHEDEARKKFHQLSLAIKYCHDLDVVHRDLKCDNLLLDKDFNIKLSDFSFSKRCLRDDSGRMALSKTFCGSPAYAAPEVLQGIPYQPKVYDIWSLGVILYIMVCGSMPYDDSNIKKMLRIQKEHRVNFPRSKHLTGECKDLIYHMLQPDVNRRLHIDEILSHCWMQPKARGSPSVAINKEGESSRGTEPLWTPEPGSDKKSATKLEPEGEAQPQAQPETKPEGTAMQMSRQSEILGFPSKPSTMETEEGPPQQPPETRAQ

| Structure (SMILES) | test | setting | remaining binding |
| --- | --- | --- | --- |
| CCN1CCN(Cc2ccc(C(=O)Nc3ccc(C)c(Oc4ccc5c(c4)CC(=O)N5)c3)cc2C(F)(F)F)CC1 | binding, competition with immobilised ligand | 1 µM | 93% |
| CCC(=N\O)/C(C)=C/c1ccc(F)cc1 | cell-free assay, competition with immobilised ligand | 1 µM | 82% |
| COc1cnc(Nc2cccc(S(N)(=O)=O)c2)nc1N1CCN(c2ccccc2)CC1 | binding, competition with immobilised ligand | 1 µM | 100% |
| CN(C)c1ncc(F)c(-c2cnn3ncccc23)n1 | binding | 1 µM | 100% |
| NS(=O)(=O)c1cc(NC(=O)Cc2ccccc2)ccc1Oc1cccc(Cl)c1 | cell-free assay, competition with immobilised ligand | 1 µM | 100% |
| O=C(NCCCN1CCOCC1)c1ccc(Nc2nccc(-c3cc4ccccc4s3)n2)cc1 | binding, competition with immobilised ligand | 1 µM | 93% |
| COc1ccc2c(c1)O[C@@H](c1ccc(OC)c(OC)c1)C[C@H]2NC(=O)C1(c2ccc3c(c2)OC(F)(F)O3)CC1 | cell-free assay, competition with immobilised ligand | 1 µM | 100% |
| N[C@H]1CCN(c2nccc(-c3cnn4ncccc34)n2)C1 | binding | 1 µM | 100% |
| Cc1noc([C@H]2C[C@@H](c3ccc(C(F)(F)F)cc3)CN(C(=O)N3CCS(=O)(=O)C3)C2)n1 | cell-free assay, competition with immobilised ligand | 1 µM | 100% |
| C[C@@H](c1ccc(-n2cnc3c(N)ncnc32)cc1)N1CCc2nn(C)c(Cc3ccccc3)c2C1=O | binding, competition with immobilised ligand | 0.1 µM | 100% |
| C[C@H]1CCN(c2nccc(-c3cnn4ncccc34)n2)C1 | binding | 1 µM | 98% |
| O=C(c1ccc(Nc2ncc(Cl)c(-c3cc4ccccc4s3)n2)cc1)N1CCC(N2CCCC2)CC1 | binding, competition with immobilised ligand | 1 µM | 85% |
| F[C@@H]1CCN(c2nccc(-c3cnn4ncccc34)n2)C1 | binding | 1 µM | 100% |
| O=C(NS(=O)(=O)c1ccc(NCC2CCOCC2)c([N+](=O)[O-])c1)c1ccc(N2CCN(Cc3ccc(C(F)(F)F)cc3-c3ccc(Cl)cc3)CC2)cc1Oc1cnc2[nH]ccc2c1 | cell-free assay, competition with immobilised ligand | 1 µM | 100% |
| Nc1ncc2c(n1)-c1c([nH]c3ccc(C#CC4CC4)cc13)CCCC2 | binding, competition with immobilised ligand | 1 µM | 100% |
| Cc1cnn2ncc(-c3ccnc(N(C)C)n3)c2c1 | binding | 1 µM | 100% |
| c1cncc(-c2cccc(Nc3nccc(NC4CCCCC4)n3)c2)c1 | binding, competition with immobilised ligand | 10 µM | 60% |
| CC(C)CC(=O)N1CCc2nc(-c3ccc(Br)cc3)nc(N(C)Cc3ccccc3)c2C1 | cell-free assay, competition with immobilised ligand | 0.1 µM | 99% |
| O=C(NCC1CCOCC1)c1n[nH]cc1NC(=O)c1c(F)cccc1F | binding, competition with immobilised ligand | 1 µM | 97% |
| C[C@@H]1CN(c2ccc3ncc(-c4ccc5[nH]nc(C6CC6)c5c4)n3n2)C[C@H](C)O1 | binding, competition with immobilised ligand | 0.5 µM | 100% |
| FC(F)(F)Oc1cccc(-c2cnc3ccc(-c4ccncc4)nn23)c1 | binding, competition with immobilised ligand | 5 µM | 83% |
| COc1ccnn2ncc(-c3ccnc(N(C)C)n3)c12 | binding | 1 µM | 100% |
| O=C(c1ccc(Nc2nccc(-c3cc4ccccc4s3)n2)cc1)N1CCC(N2CCCC2)CC1 | binding, competition with immobilised ligand | 1 µM | 100% |
| COc1cc(-c2cn(C3CCc4ccccc4N(CC(F)(F)F)C3=O)nn2)ccc1-n1ccc(C)n1 (stereo not shown) | cell-free assay, competition with immobilised ligand | 1 µM | 83% |
| CN(C)c1nccc(-c2cnc3ncccn23)n1 | binding | 1 µM | 100% |
